Key:
[1] = target: T1, Human immunodeficiency virus type 1 integrase (Human immunodeficiency virus 1, UniProt Q7ZJM1); assay: Inhibition of HIV1 integrase strand transfer activity using 5'[digoxigenin]-GACCCTTTTAGTCAGTGTGGAAAATCTCTAGCA-3' as substrate incubated for 1 hr by ELISA
Summary of the method: (§1)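 ELISA with a 3'-biotin oligo and a 5'-digoxigenin partner oligo. Overall assay uses the full complementary oligo; strand transfer uses a precleaved oligo lacking the 3'-GT. Integrase at 160 nM final, annealed oligos 7 nM, in 10 mM MgCl2, 5 mM DTT, 20 mM HEPES pH 7.5, 0.5% PEG, 15% DMSO. Run 1 h at 37 °C, products denatured with NaOH, detected on avidin plates.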

[2] = Cytotoxicity against human MT4 cells assessed as reduction in cell viability by MTT assay; assay type: cell-based
Summary of the method: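 MT-4 cell viability was measured by MTT reduction, run in parallel with the antiviral assay using 5-fold serial compound dilutions. CC50 is the concentration reducing viability by 50%.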

[3] = test system: Human immunodeficiency virus 1; assay: Antiviral activity against HIV1 3B infected in human MT4 cells assessed as reduction in virus-induced cytopathic effect by MTT assay; assay type: functional, organism-based; conditions: Human immunodeficiency virus 1, 3B
Summary of the method: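 MT-4 cells infected with 100-300 CCID50 of HIV-1 IIIB, in the presence of 5-fold serial dilutions of compound. Cytopathic effect read by MTT reduction to formazan, measured spectrophotometrically. EC50 is the concentration giving 50% protection against virus-induced CPE.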

[4] = target: T1, Human immunodeficiency virus type 1 integrase; assay: Inhibition of HIV1 integrase using 3'-biotin-labelled and 5'-digoxigenin-labelled oligonucleotide substrate incubated for 1 hr by ELISA; summary of the method: as §1
[5] = Therapeutic index, ratio of CC50 for human MT4 cells to EC50 for HIV1 3B infected in human MT4 cells; assay type: cell-based; conditions: read-out: Ratio CC50/EC50
Summary of the method: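 Ratio of CC50 to EC50. Both were determined in parallel by MTT in MT-4 cells, with the EC50 measured against HIV-1 IIIB cytopathic effect.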

[6] = Inhibition of recombinant HIV1 reverse transcriptase RNase H activity using calf thymus ssDNA-[3H]-RNA as template/primer incubated for 10 mins; parameters: species or system Human immunodeficiency virus 1
Summary of the method: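 Recombinant HIV-1 RT (4.5 pmol) preincubated with compound 10 min at 37 °C. Then reacted 10 min at 37 °C with [3H]-RNA/calf thymus DNA hybrid (20,000 cpm) in 50 mM Tris-HCl pH 8.0, 10 mM DTT, 6 mM MgCl2, 80 mM KCl. Stopped with cold TCA/pyrophosphate; released radioactivity taken by subtraction from undigested control.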

[7] = test system: Human immunodeficiency virus 1; assay: Antiviral activity against HIV1 3B infected in human MT4 cells at 50 to 100 times antiviral EC50 added 1 to 25 hrs post infection assessed as time required for loss of inhibition of viral replication measured at 30 hrs post infection by p24 ELISA method; assay type: functional
[8] = test system: Human immunodeficiency virus 1; assay: Selectivity ratio of EC50 for raltegravir resistant HIV1 harboring integrase G140S/Q148H double mutant infected in human MT4 cells to EC50 for wild type HIV1 3B infected in human MT4 cells; assay type: functional
Summary of the method: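 MT-4 cells were infected with 100–300 CCID₅₀ of virus stock (titrated in MT-4 cells) in the presence of 5-fold serial drug dilutions. EC₅₀ is the concentration giving 50% protection against virus-induced cytopathic effect, read by MTT reduction (MT-4/MTT assay). The value is the fold-change in EC₅₀ for each mutant strain relative to the wild-type HIV-1 strain.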

T1 sequence (Q7ZJM1 whole entry): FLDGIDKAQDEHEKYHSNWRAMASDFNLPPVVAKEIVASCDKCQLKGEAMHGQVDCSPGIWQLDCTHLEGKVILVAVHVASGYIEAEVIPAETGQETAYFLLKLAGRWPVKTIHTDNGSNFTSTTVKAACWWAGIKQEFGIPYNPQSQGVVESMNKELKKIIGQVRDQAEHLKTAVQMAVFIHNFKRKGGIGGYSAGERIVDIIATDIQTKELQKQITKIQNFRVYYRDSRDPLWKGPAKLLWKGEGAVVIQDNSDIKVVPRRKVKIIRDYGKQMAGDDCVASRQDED

Row | Structure (SMILES) | IC50 [1] [µM] | CC50 [2] [µM] | EC50 [3] [µM] | IC50 [4] [µM] | selectivity ratio [5] | IC50 [6] [µM] | Time [7] [h] | Ratio EC50 [8]
1 | CCN(CC)C(=O)C1C(=O)N(O)C(=O)c2ccccc21 (stereo unspecified) | 206 | 28 | > 28 | 123 |  |  |  | 
2 | CCCCNC(=O)C1C(=O)N(O)C(=O)c2ccccc21 (stereo unspecified) | 0.48 | 128 | 9.2 | 0.66 | 14 | 15.1 |  | 
3 | O=C(C1C(=O)N(O)C(=O)c2ccccc21)N1CCCCC1 (stereo unspecified) | 9.1 | 120 | > 120 | 8.12 |  |  |  | 
4 | CCCCCCCCNC(=O)C1C(=O)N(O)C(=O)c2ccccc21 (stereo unspecified) | 9.13 | 98.5 | 28 | 9.05 | 3.5 |  |  | 
5 | CC(C)(C)NC(=O)C1C(=O)N(O)C(=O)c2ccccc21 (stereo unspecified) | 4.46 | 142 | > 142 | 4.45 |  |  |  | 
6 | CCCCCCCNC(=O)C1C(=O)N(O)C(=O)c2ccccc21 (stereo unspecified) | 1.05 | 110 | 32.5 | 0.86 | 3.4 | 23.2 |  | 
7 | O=C(NC1CC1)C1C(=O)N(O)C(=O)c2ccccc21 (stereo unspecified) | 4 | > 250 | 42.7 | 2.13 | > 6 |  |  | 
8 | CCCCN(C)C(=O)C1C(=O)N(O)C(=O)c2ccccc21 (stereo unspecified) | 8.7 | 63.8 | > 63.8 | 8.66 |  |  |  | 
9 | CC(C)c1nc(CN(C)C(=O)N[C@H](C(=O)N[C@@H](Cc2ccccc2)C[C@H](O)[C@H](Cc2ccccc2)NC(=O)OCc2cncs2)C(C)C)cs1 [RITONAVIR] |  |  |  |  |  |  | 25 | 
10 | C[C@@H]1CCO[C@H]2Cn3cc(C(=O)NCc4ccc(F)cc4F)c(=O)c(O)c3C(=O)N12 [DOLUTEGRAVIR] |  |  |  |  |  |  |  | 5
11 | O=C(NC1CCCCC1)C1C(=O)N(O)C(=O)c2ccccc21 (stereo unspecified) | 3.36 | > 250 | 80.2 | 0.7 | > 3 |  |  | 
12 | CC(C)NC(=O)C1C(=O)N(O)C(=O)c2ccccc21 (stereo unspecified) | 5.05 | 162 | 30.2 | 4.43 | 5.4 |  |  | 
13 | CCCNC(=O)C1C(=O)N(O)C(=O)c2ccccc21 (stereo unspecified) | 1.99 | 131 | 28 | 1.82 | 4.7 |  |  | 
14 | O=C(NC1CCCC1)C1C(=O)N(O)C(=O)c2ccccc21 (stereo unspecified) | 3.63 | > 250 | 61.9 | 1.36 | > 4 |  |  | 
15 | Cc1cn([C@H]2C[C@H](N=[N+]=[N-])[C@@H](CO)O2)c(=O)[nH]c1=O [ZIDOVUDINE] |  |  |  |  |  |  | 4 | 
16 | CCCCCNC(=O)C1C(=O)N(O)C(=O)c2ccccc21 (stereo unspecified) | 0.53 | 130 | 10.7 | 0.65 | 12.1 |  |  | 
17 | CCCCCCCCCNC(=O)C1C(=O)N(O)C(=O)c2ccccc21 (stereo unspecified) | 6.67 | 88.5 | 29 | 6.65 | 3 |  |  | 
